Laboratory results: ChEMBL document CHEMBL1122153, “Novel dimeric derivatives of leucomycins and tylosin, sixteen-membered macrolides” (1982)
≈ marks a conversion by molar mass, not a printed value.

Experiments:
Assay type in all cases: functional
[1] = test system: Escherichia coli; assay: Minimum inhibitory concentration (MIC) required to inhibit the growth of Escherichia coli NIHJ using nutrient agar as growth medium
[2] = test system: Escherichia coli; assay: Inhibition of 10,11,12,13-[3H]tetrahydroleucomycin A3 binding to Escherichia coli Ribosome; settings: read-out: ID50
Procedure, shortened: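 Competition binding of [3H]tetrahydroleucomycin A3 to E. coli ribosomes. ID50 is the concentration of test agent giving 50% inhibition of radioligand binding.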

[3] = test system: Bacillus subtilis; assay: Minimum inhibitory concentration (MIC) required to inhibit the growth of Bacillus subtilis PCI 219 by using nutrient agar as growth medium
[4] = test system: Klebsiella pneumoniae; assay: Minimum inhibitory concentration (MIC) required to inhibit the growth of Klebsiella pneumoniae PCI 602 using nutrient agar as growth medium
[5] = test system: Staphylococcus aureus; assay: Minimum inhibitory concentration (MIC) required to inhibit the growth of Staphylococcus aureus FDA 209P by using nutrient agar as growth medium
[6] = test system: Micrococcus luteus; assay: Minimum inhibitory concentration (MIC) required to inhibit the growth of Sarcina lutea PCI 1001 by using nutrient agar as growth medium

| SMILES | MIC [1] [µg/mL] | IC50 [2] [µg/mL] | MIC [3] [µg/mL] | MIC [4] [µg/mL] | MIC [5] [µg/mL] | MIC [6] [µg/mL] |
| --- | --- | --- | --- | --- | --- | --- |
| CO[C@@H]1[C@@H](OC2OC(C)C(OC3CC(C)(O)C(OC(=O)CC(C)C)C(C)O3)C(N(C)C)C2O)[C@@H](CCNCC[C@@H]2C[C@H](C)[C@H](O)/C=C/C=C/C[C@H](C)OC(=O)C[C@H](OC(C)=O)[C@@H](OC)[C@@H]2OC2OC(C)C(OC3CC(C)(O)C(OC(=O)CC(C)C)C(C)O3)C(N(C)C)C2O)C[C@@H](C)[C@@H](O)/C=C/C=C/C[C@@H](C)OC(=O)C[C@H]1OC(C)=O (some centres undefined) | > 100 | 0.1 (≈ 0.0609 µM) | 6.25 (≈ 3.81 µM) | > 100 | 100 (≈ 60.9 µM) | 25 (≈ 15.2 µM) |
| CC[C@H]1OC(=O)C[C@@H](O)[C@H](C)[C@@H](OC2OC(C)C(OC3CC(C)(O)C(O)C(C)O3)C(N(C)C)C2O)[C@@H](CCN)C[C@@H](C)C(=O)/C=C/C(C)=C/C1COC1OC(C)C(O)C(OC)C1OC (some centres undefined) | > 100 | – | 25 (≈ 27.3 µM) | > 100 | 50 (≈ 54.5 µM) | 6.25 (≈ 6.81 µM) |
| CO[C@@H]1[C@@H](OC2OC(C)C(OC3CC(C)(O)C(OC(=O)CC(C)C)C(C)O3)C(N(C)C)C2O)[C@@H](CC=O)C[C@@H](C)[C@@H](O)/C=C/C=C/C[C@@H](C)OC(=O)C[C@H]1OC(C)=O (some centres undefined) | 50 (≈ 60.4 µM) | – | 0.4 (≈ 0.483 µM) | 50 (≈ 60.4 µM) | 0.4 (≈ 0.483 µM) | < 0.1 |
| CCCC(=O)OC1C(C)OC(OC2C(C)OC(O[C@@H]3[C@H](CCNCC[C@H]4C[C@@H](C)[C@@H](O)/C=C/C=C/C[C@@H](C)OC(=O)C[C@@H](O)[C@H](OC)[C@H]4OC4OC(C)C(OC5CC(C)(O)C(OC(=O)CCC)C(C)O5)C(N(C)C)C4O)C[C@H](C)[C@H](O)/C=C/C=C/C[C@H](C)OC(=O)C[C@H](O)[C@H]3OC)C(O)C2N(C)C)CC1(C)O (some centres undefined) | > 100 | 0.02 (≈ 0.0131 µM) | 12.5 (≈ 8.18 µM) | > 100 | 50 (≈ 32.7 µM) | 12.5 (≈ 8.18 µM) |
| CC[C@H]1OC(=O)C[C@@H](O)[C@H](C)[C@@H](O[C@@H]2O[C@H](C)[C@@H](O[C@H]3C[C@@](C)(O)[C@@H](O)[C@H](C)O3)[C@H](N(C)C)[C@H]2O)[C@@H](CC=O)C[C@@H](C)C(=O)/C=C/C(C)=C/[C@@H]1CO[C@@H]1O[C@H](C)[C@@H](O)[C@@H](OC)[C@H]1OC [TYLOSIN] | 50 (≈ 54.6 µM) | 0.0004 (≈ 0.000437 µM) | 0.78 (≈ 0.851 µM) | 100 (≈ 109 µM) | 0.78 (≈ 0.851 µM) | < 0.1 |
| CC[C@@H]1OC(=O)C[C@H](O)[C@@H](C)[C@H](OC2OC(C)C(O)C(N(C)C)C2O)[C@H](CCNCC[C@H]2C[C@@H](C)C(=O)/C=C/C(C)=C/C(COC3OC(C)C(O)C(OC)C3OC)[C@@H](CC)OC(=O)C[C@@H](O)[C@H](C)[C@H]2OC2OC(C)C(O)C(N(C)C)C2O)C[C@H](C)C(=O)/C=C/C(C)=C/C1COC1OC(C)C(O)C(OC)C1OC (some centres undefined) | 50 (≈ 32.7 µM) | – | 25 (≈ 16.4 µM) | 100 (≈ 65.4 µM) | 3.12 (≈ 2.04 µM) | 0.78 (≈ 0.51 µM) |
| CC[C@H]1C[C@@H](C)[C@@H](O)/C=C/C=C/C[C@@H](C)OC(=O)C[C@@H](OC(C)=O)[C@H](OC)[C@H]1OC1OC(C)C(OC2CC(C)(O)C(OC(=O)CC(C)C)C(C)O2)C(N(C)C)C1O (some centres undefined) | > 100 | – | 6.25 (≈ 7.68 µM) | > 100 | 6.25 (≈ 7.68 µM) | 1.56 (≈ 1.92 µM) |
| CO[C@@H]1[C@@H](OC2OC(C)C(OC3CC(C)(O)C(OC(=O)CC(C)C)C(C)O3)C(N(C)C)C2O)[C@@H](CCN)C[C@@H](C)[C@@H](O)/C=C/C=C/C[C@@H](C)OC(=O)C[C@H]1OC(C)=O (some centres undefined) | > 100 | – | 50 (≈ 60.3 µM) | > 100 | > 100 | > 100 |
| CCCC(=O)OC1C(C)OC(OC2C(C)OC(O[C@H]3[C@@H](CC=O)C[C@@H](C)[C@@H](O)/C=C/C=C/C[C@@H](C)OC(=O)C[C@@H](O)[C@@H]3OC)C(O)C2N(C)C)CC1(C)O (some centres undefined) | 25 (≈ 32.4 µM) | 0.0012 (≈ 0.00155 µM) | 0.2 (≈ 0.259 µM) | 25 (≈ 32.4 µM) | < 0.1 | < 0.1 |
| CCCC(=O)OC1C(C)OC(OC2C(C)OC(O[C@H]3[C@@H](CCN)C[C@@H](C)[C@@H](O)/C=C/C=C/C[C@@H](C)OC(=O)C[C@@H](O)[C@@H]3OC)C(O)C2N(C)C)CC1(C)O (some centres undefined) | > 100 | – | > 100 | > 100 | > 100 | 25 (≈ 32.3 µM) |
